Where a name gives a salt, the structure may show the parent alone.

The values below come from ChEMBL document CHEMBL1144427, “Synthesis and in vitro and in vivo antitumor activity of 2-phenylpyrroloquinolin-4-ones” (J Med Chem, 2005).

The nature of experiment [1]: Cytotoxic activity against human tumor SW 13 cell line. It counts as functional, cell-based. The gist of the method: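 Maintained in Leibovitz medium with 10% FBS and penicillin/streptomycin. Colorimetric MTT assay: 10⁴ cells/well, compound at 0.01–100 µM final from 24 h after seeding, for 72 h. MTT for 4 h, then SDS in 0.01 N HCl for 18 h at 37 °C, absorbance at 550 nm. IC50 is the concentration halving absorbance versus control, from 6–8 wells in at least two independent runs.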

Experiment [2] in a line: Cytotoxic activity against human tumor Aro cell line. It counts as functional, cell-based. Put shortly:
(§1)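 DMEM with 10% heat-inactivated FBS and antibiotics used for culture. Cells plated at 10⁴/well; after 24 h, 72 h exposure to 0.01–100 µM (final) compound. Survival measured by MTT (4 h), SDS/HCl solubilisation for 18 h at 37 °C, absorbance at 550 nm. IC50 is the concentration giving 50% absorbance reduction versus untreated cells, from 6–8 wells across at least two experiments.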

A short description of experiment [3]: Cytotoxic activity against human tumor PT45 cell line. It counts as functional, cell-based. To be noted: PT-45. The gist of the method:
(§2)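 Cells kept in RPMI with 10% heat-inactivated FBS and penicillin/streptomycin. MTT assay: 10⁴ cells/well seeded, exposed after 24 h to compound at 0.01–100 µM final for 72 h. MTT was added for 4 h, then SDS/HCl for 18 h at 37 °C, and absorbance read at 550 nm. IC50 is the concentration halving absorbance versus untreated cells, from 6–8 wells in at least two independent experiments.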

For a further experiment, the system named is A 172. The experiment can be described thus: Cytotoxic activity against human tumor A-172 cell line. Format: functional, cell-based. The gist of the method:
as §2

The nature of experiment [4]: Cytotoxic activity against human tumor C8305 cell line. It counts as functional, cell-based. Put shortly: as §2
A further experiment has as its system HT-29. The experiment can be described thus: Cytotoxic activity against human tumor HT-29 cell line. It counts as functional, cell-based. Put shortly:
as §1

For a further experiment, the system named is MCF7. The experiment can be described thus: Cytotoxic activity against human tumor MCF-7 cell line. It counts as functional, cell-based. Put shortly: as §1
Experiment [5] can be described thus: Cytotoxic activity against human tumor Hep 3B cell line. Format: functional. To be noted: Hep3B. The gist of the method: as §1
The subject of another experiment is HepG2. In words: Cytotoxic activity against human tumor Hep G2 cell line. It counts as functional, cell-based. The gist of the method: as §1
For a further experiment, the system named is IGROV-1. The experiment can be described thus: Cytotoxic activity against human tumor Igrov-1 cell line. Format: functional, cell-based. Put shortly: as §2
The subject of another experiment is OVCAR-3. In words: Cytotoxic activity against human tumor Ovcar-3 cell line. It counts as functional, cell-based. The gist of the method:
as §2

Experiment [6] is described as follows: Cytotoxic activity against human tumor NCI-H295 cell line. It counts as functional, cell-based. Put shortly:
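Grown in RPMI with 2% FBS, insulin-transferrin-selenium and penicillin/streptomycin. MTT read-out: 10⁴ cells/well, compound 0.01–100 µM final added after 24 h, 72 h exposure. MTT for 4 h, solubilised in SDS/HCl for 18 h at 37 °C, absorbance at 550 nm. IC50 is the concentration cutting absorbance 50% versus control, from 6–8 replicate wells over two or more independent experiments.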

Experiment [7] can be described thus: Cytotoxic activity against human tumor PLC/PRF/5 cell line. It counts as functional. The gist of the method:
as §1

Experiment [8] in a line: Cytotoxic activity against human tumor Mia Paca 2 cell line. Format: functional, cell-based. The gist of the method:
as §2

The term IC50 denotes the concentration needed to halve the response being measured. Low readings indicate greater potency, high ones weaker potency. As for `COc1cccc(-c2cc(O)c3ccc4[nH]ccc4c3n2)c1`, the IC50 in [1] (Homo sapiens, SW13) is 0.7 µM; in experiment [2] (Homo sapiens, ARO), 4 µM; in experiment [3], 100 µM; in the experiment with A 172, over 100 µM; in experiment [4] (Homo sapiens, C8305), 10 µM; with HT-29, 50 µM. For the same compound, the IC50 came out at 1 µM with MCF7 (Homo sapiens, MCF7); 2 µM in experiment [5]; 2 µM with HepG2 (Homo sapiens, HepG2); 3 µM in the experiment with IGROV-1 (Homo sapiens, IGROV-1); 1 µM with OVCAR-3 (Homo sapiens, OVCAR-3); 3 µM in [6] (Homo sapiens, NCI-H295). Besides, the IC50 was 7 µM in experiment [7] (Homo sapiens, PLC-PRF-5) and 5 µM in experiment [8].

Regarding `Cn1ccc2c3nc(-c4ccccc4)cc(O)c3ccc21`, the IC50 is 0.9 µM in experiment [1] (Homo sapiens, SW13); 5 µM in [2] (Homo sapiens, ARO); 100 µM in experiment [3]; over 100 µM with A 172; 10 µM in [4] (Homo sapiens, C8305); 50 µM in the experiment on HT-29. Further, the IC50 amounted to 4 µM in the experiment on MCF7 (Homo sapiens, MCF7); 1 µM in [5]; 1 µM in the experiment on HepG2 (Homo sapiens, HepG2); 3 µM in the experiment on IGROV-1 (Homo sapiens, IGROV-1); 2 µM in the experiment with OVCAR-3 (Homo sapiens, OVCAR-3); 2 µM in experiment [6] (Homo sapiens, NCI-H295). In addition, the IC50 in experiment [7] (Homo sapiens, PLC-PRF-5) came out at 7 µM; in experiment [8], 8 µM.

For the compound `Oc1cc(-c2ccccc2)nc2c1ccc1[nH]ccc12`, the IC50 in [1] (Homo sapiens, SW13) worked out at 3 µM; in experiment [2] (Homo sapiens, ARO), 8 µM; in [3], 100 µM; in the experiment with A 172, 100 µM; in experiment [4] (Homo sapiens, C8305), 10 µM; with HT-29, 60 µM. Also, the IC50 was determined as 4 µM in the experiment with MCF7 (Homo sapiens, MCF7); 4 µM in [5]; 4 µM with HepG2 (Homo sapiens, HepG2); 5 µM in the experiment with IGROV-1 (Homo sapiens, IGROV-1); 2 µM in the experiment on OVCAR-3 (Homo sapiens, OVCAR-3); 8 µM in experiment [6] (Homo sapiens, NCI-H295). The IC50 was determined as 8 µM in [7] (Homo sapiens, PLC-PRF-5) and 4 µM in [8].

Consider `Oc1ccnc2c1ccc1[nH]ccc12`, for which the IC50 was over 100 µM in [1] (Homo sapiens, SW13); over 100 µM in experiment [2] (Homo sapiens, ARO); over 100 µM in [3]; over 100 µM with A 172; over 100 µM in experiment [4] (Homo sapiens, C8305); over 100 µM with HT-29. The IC50 with MCF7 (Homo sapiens, MCF7) is over 100 µM; in [5], over 100 µM; in the experiment with HepG2 (Homo sapiens, HepG2) it was over 100 µM; in the experiment on IGROV-1 (Homo sapiens, IGROV-1), over 100 µM; in the experiment with OVCAR-3 (Homo sapiens, OVCAR-3), over 100 µM; in experiment [6] (Homo sapiens, NCI-H295), over 100 µM. Moreover, the IC50 in experiment [7] (Homo sapiens, PLC-PRF-5) is over 100 µM; in experiment [8], over 100 µM.

Take `Oc1cc(-c2cccs2)nc2c1ccc1[nH]ccc12`: the IC50 was 50 µM in experiment [1] (Homo sapiens, SW13); 80 µM in experiment [2] (Homo sapiens, ARO); 100 µM in experiment [3]; over 100 µM in the experiment on A 172; 100 µM in [4] (Homo sapiens, C8305); over 100 µM with HT-29. Besides, the IC50 with MCF7 (Homo sapiens, MCF7) was 30 µM; in [5], 50 µM; in the experiment on HepG2 (Homo sapiens, HepG2), 10 µM; in the experiment on IGROV-1 (Homo sapiens, IGROV-1), 15 µM; with OVCAR-3 (Homo sapiens, OVCAR-3), 20 µM; in [6] (Homo sapiens, NCI-H295), 40 µM. Further, the IC50 is 80 µM in experiment [7] (Homo sapiens, PLC-PRF-5) and over 100 µM in experiment [8].

As to `Nc1cccc(-c2cc(O)c3ccc4[nH]ccc4c3n2)c1` [listing 1 of 2 here], the IC50 is 10 µM in experiment [1] (sw 13); 70 µM in experiment [2] (Homo sapiens, ARO); over 100 µM in experiment [3]; over 100 µM in the experiment on A 172; 80 µM in [4] (Homo sapiens, C8305); over 100 µM in the experiment with HT-29. For the same compound, the IC50 in the experiment with MCF7 (Homo sapiens, MCF7) was 50 µM; in experiment [5] it was over 100 µM; with HepG2 (Homo sapiens, HepG2) it was 50 µM; in the experiment on IGROV-1 (igrov-1), 30 µM; in the experiment on OVCAR-3 (ovcar-3) it was 30 µM; in [6] (Homo sapiens, NCI-H295), 50 µM. The IC50 in [7] (Homo sapiens, PLC-PRF-5) was 50 µM; in experiment [8] it was over 100 µM.

Turning to `O=[N+]([O-])c1ccc(-c2cc(O)c3ccc4[nH]ccc4c3n2)cc1`, the IC50 in [1] (Homo sapiens, SW13) was 50 µM; in [2] (Homo sapiens, ARO) it was over 100 µM; in [3], over 100 µM; in the experiment with A 172, over 100 µM; in experiment [4] (Homo sapiens, C8305) it was over 100 µM; with HT-29, over 100 µM. Further, the IC50 turned out to be 60 µM with MCF7 (Homo sapiens, MCF7); 30 µM in experiment [5]; 100 µM with HepG2 (Homo sapiens, HepG2); 60 µM with IGROV-1 (Homo sapiens, IGROV-1); 50 µM in the experiment on OVCAR-3 (Homo sapiens, OVCAR-3); 80 µM in [6] (Homo sapiens, NCI-H295). Further, the IC50 was over 100 µM in experiment [7] (Homo sapiens, PLC-PRF-5) and over 100 µM in experiment [8].

Consider `O=[N+]([O-])c1cccc(-c2cc(O)c3ccc4[nH]ccc4c3n2)c1`, for which the IC50 in experiment [1] (Homo sapiens, SW13) is 60 µM; in experiment [2] (Homo sapiens, ARO), 80 µM; in experiment [3], over 100 µM; in the experiment on A 172, over 100 µM; in experiment [4] (Homo sapiens, C8305), over 100 µM; in the experiment with HT-29, over 100 µM. Further, the IC50 was 70 µM with MCF7 (Homo sapiens, MCF7); 50 µM in [5]; over 100 µM with HepG2 (Homo sapiens, HepG2); 80 µM in the experiment on IGROV-1 (Homo sapiens, IGROV-1); 50 µM with OVCAR-3 (Homo sapiens, OVCAR-3); 60 µM in experiment [6] (Homo sapiens, NCI-H295). In addition, the IC50 in [7] (Homo sapiens, PLC-PRF-5) was over 100 µM; in experiment [8] it was over 100 µM.

For the compound `Cc1cc(O)c2ccc3[nH]ccc3c2n1`, the half-inhibitory concentration (IC50) was over 100 µM in [1] (Homo sapiens, SW13); over 100 µM in experiment [2] (Homo sapiens, ARO); over 100 µM in experiment [3]; over 100 µM with A 172; over 100 µM in experiment [4] (Homo sapiens, C8305); over 100 µM in the experiment with HT-29. The IC50 is over 100 µM in the experiment with MCF7 (Homo sapiens, MCF7); over 100 µM in [5]; over 100 µM in the experiment on HepG2 (Homo sapiens, HepG2); over 100 µM in the experiment on IGROV-1 (Homo sapiens, IGROV-1); over 100 µM in the experiment with OVCAR-3 (Homo sapiens, OVCAR-3); over 100 µM in experiment [6] (Homo sapiens, NCI-H295). In addition, the IC50 in experiment [7] (Homo sapiens, PLC-PRF-5) is over 100 µM; in [8], over 100 µM.

`Nc1cccc(-c2cc(O)c3ccc4[nH]ccc4c3n2)c1` [listing 2 of 2 here]: the IC50 (in experiment [1] (sw 13); in experiment [2] (aro); in experiment [4] (c8305); in the experiment on MCF7 (mcf7); with HepG2 (hepg2); with IGROV-1 (igrov-1)) was over 100 µM each time. The IC50 (in the experiment with OVCAR-3 (ovcar-3); in experiment [6] (nci-h295); in [7]) was over 100 µM each time.

In the case of `CC[C@]1(O)C[C@H]2CN(CCc3c([nH]c4ccccc34)[C@@](C(=O)OC)(c3cc4c(cc3OC)N(C=O)[C@H]3[C@@](O)(C(=O)OC)[C@H](OC(C)=O)[C@]5(CC)C=CCN6CC[C@]43[C@@H]65)C2)C1` [VINCRISTINE SULFATE], the half-inhibitory concentration (IC50) in experiment [1] (Homo sapiens, SW13) was 0.001 µM; in experiment [2] (Homo sapiens, ARO), under 0.0001 µM; in [3], 0.1 µM; in the experiment with A 172, over 100 µM; in experiment [4] (Homo sapiens, C8305), 0.1 µM; with HT-29, 0.1 µM. Also, the IC50 amounted to 0.01 µM with MCF7 (Homo sapiens, MCF7); 0.1 µM in experiment [5]; 0.1 µM in the experiment with HepG2 (Homo sapiens, HepG2); 0.01 µM with IGROV-1 (Homo sapiens, IGROV-1); 0.01 µM with OVCAR-3 (Homo sapiens, OVCAR-3); 0.1 µM in experiment [6] (Homo sapiens, NCI-H295). The IC50 amounted to 0.1 µM in [7] (Homo sapiens, PLC-PRF-5) and 0.01 µM in experiment [8].
